Bioassay records: PubChem, several laboratories
The list is not random: actives were taken first. Their share in the collection is about 5.1%.
APP 5'UTR act = APP 5'UTR luciferase reporter activation; activation, % at 2 µM; 190,000 tested, 1% active; SH-SY5Y APP 5'UTR luciferase reporter, luminescence; zero percent = DMSO vehicle wells;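 active = activation above a set limit, based on mean plus 3 SD of controls, cut at about 140% in these data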
STAT1 inh = reduces IFN-gamma driven STAT1 reporter signal; NIH 3T3 STAT1-luciferase reporter, luminescence; inhibition, % at 5.5 µM; 200,000 tested, 0.35% active; AID 920;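 active = inhibition above a set limit, the mean inhibition across all tested compounds plus 3 SD, cut at about 34% in these data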
NF-kB expr up = compounds increasing NF-kB expression in human neuronal cells; 190,000 tested, 1.6% active; fold change at 12.5 µM; NF-kB reporter expression; active compounds read high; in the data active = fold change above about 3.3
STAT3 inh = STAT3 signaling inhibition | U3A cells, IL-6 STAT3-luciferase reporter, luminescence; host cell line lacks STAT1 | AID 862 | 190,000 tested, 0.89% active | inhibition, % at 5.5 µM;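 active = inhibition above the mean inhibition across all screened compounds plus 3 SD, cut at about 44% in these data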
STAT3 activator = activators of IL-6 induced STAT3 signaling. U3A cells, IL-6 STAT3-luciferase reporter, luminescence; 100% = signal with IL-6 EC80 alone. activation (% of control), % at 5.6 µM. AID 871. 190,000 tested, 0.91% active;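 active = activation above the screen-wide mean of compound activation plus 3 SD, cut at about 130% in these data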
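Assay system – human STAT1-deficient U3A cells with stable STAT3-luciferase reporter · Also added – IL-6 (33 ng/mL) · Schedule – compound 1 h, then IL-6 6 h at 37 °C · Technique – reporter luminescence signal · Evaluation – % activation versus median of IL-6-stimulated wells · Benchmarks – IL-6-only wells as 100% reference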
STAT1 activator = STAT1 signaling activation; NIH 3T3 STAT1-luciferase reporter, IFN-gamma, luminescence; 100% = IFN-gamma alone, no compound; activation (% of control), % at 5.5 µM; 200,000 tested, 2.6% active; AID 932;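 active = activation above the screen-wide mean activation plus 3 SD, cut at about 130% in these data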
Of the large screens only hits and unclear results are named; the others gave an inactive call.

COc1ccc(-c2noc(COc3ccc4c(c3)OCO4)n2)cc1	none
COc1ccccc1/C=N/Nc1nncc2ccccc12	STAT1 activator 149.9
COc1ccc(-c2noc(-c3cccnc3)n2)cc1OC	STAT1 activator 140.4
Cc1cccc(NC(=O)c2ccc([N+](=O)[O-])cc2Cl)n1	none
Cc1cnc(C(=O)Nc2ccc3c(c2)CCC3)cn1	APP 5'UTR act 163, NF-kB expr up 7.4
COc1ccc(C(=O)N/N=C/c2ccc(OC)c(CN3CCc4cc(OC)c(OC)cc4C3C)c2)cc1 (stereo unspecified)	none
Cc1ccc(C(=O)Nc2ccc(Br)c(C(F)(F)F)c2)cc1	STAT1 activator 143.2
Nc1cccn2c(-c3ccc(Cl)cc3)cnc12	APP 5'UTR act 138, NF-kB expr up 8.5
CC(C)(C)N=Cc1cc(-c2ccccc2)sc1O	STAT1 activator 138.5 (no result: APP 5'UTR act)
Cc1cc(C#N)c(C)n1-c1cc(S(=O)(=O)N2CCOCC2)ccc1N1CCCC1	none
Cc1ccc(N/C=C/C(=O)c2cccs2)cc1C	APP 5'UTR act 170, STAT1 inh 53, NF-kB expr up 6.6, STAT3 inh 66
CCOc1cc(S(=O)(=O)n2ccnc2)ccc1Br	none
COc1ccccc1NC(=O)CN1CC(=O)Nc2ccccc21	STAT3 activator 134.1
Cc1ccc(C(=O)OCC(=O)NCc2cccs2)cc1S(=O)(=O)N1CCOCC1	none
OCC1CCCN1C(=S)Nc1ccccc1 (stereo unspecified)	none
Cn1cc([N+](=O)[O-])c(C(=O)Nc2ccc(-c3nc4ccccc4[nH]3)cc2)n1	NF-kB expr up 9.53
COc1ccc(-c2cc3ccccc3n2CC(O)CN2CCN(CCO)CC2)cc1 (stereo unspecified)	none
COc1ccc(N=C2S/C(=C\c3cc(C)n(C)c3C)C(=O)N2C)cc1	none
CCc1ccc(NC(=O)CC2C(=O)N(c3ccc(C)cc3)C(=O)N2CCc2ccncc2)cc1 (stereo unspecified)	none
Cc1nc2ccc(NC(=O)c3ccc(Br)o3)cc2s1	NF-kB expr up 3.4, STAT1 activator 145
CCOC(=O)c1ccc(NC(=O)N2CCN(C(=O)c3ccco3)CC2)cc1	none
COc1ccc(N=C2NC(=O)S/C2=C\c2ccc(N(C)C)cc2)cc1	STAT1 activator 131.8
Cc1nc2ccc(NC(=O)Cc3cccs3)cc2s1	STAT1 activator 136
Cn1c(=N)n(CC(=O)c2cccs2)c2ccccc21	APP 5'UTR act 160, NF-kB expr up 3.9, STAT3 activator 137, STAT1 activator 134
Cc1cc(N2CCCC2)ccc1/C=C1\NC(=S)N(C)C1=O	STAT1 activator 129
Cc1nccc(-c2ccc(-n3cnc4ccccc43)cc2)n1	none (no result: APP 5'UTR act)
Cc1ccc(CNC(=O)C(=O)NCC2OCCN2C(=O)c2cccs2)cc1 (stereo unspecified)	none
c1ccn2cc(-c3ccc4c(c3)OCCO4)nc2c1	STAT1 inh 60, STAT3 inh 90
COc1ccc(C(=O)N2CCc3ccccc32)cc1	none
O=S(=O)(c1ccc(NC(=S)NCCC(c2ccccc2)c2ccccc2)cc1)N1CCOCC1	none
Clc1ccc(-c2cc3ccccc3[nH]2)cc1	STAT1 activator 130.9
O=C(c1ccc2c(c1)OCO2)C1CCCN(C(=O)c2cnn(Cc3ccccc3)c2)C1 (stereo unspecified)	none
Cc1cccc(NC(=O)/C=C/c2cccs2)n1	APP 5'UTR act 170, NF-kB expr up 5, STAT1 activator 149
COc1ccc(C(=O)Nc2ccc(S(=O)(=O)Nc3onc(C)c3C)cc2)c(OC)c1	none
CCC(=O)Nc1c(C(=O)Nc2ccc3c(c2)OCCO3)oc2ccccc12	STAT1 activator 144.3
Cn1c(=N)n(CC(=O)c2ccc(Br)s2)c2ccccc21	APP 5'UTR act 197, STAT3 activator 167, STAT1 activator 146
CCOc1ccccc1NC(=O)C(NCC1(N2CCCCC2)CCCCC1)c1ccccc1 (stereo unspecified)	none
O=C(Nc1ccccn1)C(F)(F)C(F)(F)C(F)(F)C(F)(F)C(=O)Nc1ccccn1	none
Cc1ccc(S(=O)(=O)N2CCCCC2)cc1C(=O)OCC(=O)NC(=O)NC12CC3CC(CC(C3)C1)C2	none
COc1ccc(CCNc2cc(N3CCN(C(=O)c4ccc(C)cc4)CC3)ccc2[N+](=O)[O-])cc1OC	none
Oc1csc(Cc2nc(-c3ccccc3F)cs2)n1	STAT1 activator 144
Cc1ccc(C(=O)Nc2ccc(F)cc2)o1	none
O=C(O)C1=C[C@H](c2ccc(Br)cc2)C[C@H](OCc2ccc(CO)cc2)O1	none (no result: STAT3 inh, STAT3 activator)
Cc1nc(NC(=O)/C=C/c2ccc(C(C)(C)C)cc2)sc1C(=O)N(C)C	none
c1ccc(-c2noc(COc3ccc4c(c3)OCO4)n2)cc1	NF-kB expr up 4.06
COc1ccc2c(c1OC)C(=O)N(c1ccccn1)C2	STAT1 activator 149
CC(=O)N1C(C(=O)O)CSC1c1ccc(C)cc1 (stereo unspecified)	NF-kB expr up 4.19 (no result: STAT1 inh, STAT3 inh, STAT3 activator, STAT1 activator)
c1ccc2c(c1)CCN(c1nc3cc4c(cc3s1)OCCO4)C2	APP 5'UTR act 147.8, STAT1 inh 36.7, STAT3 inh 87.8
O=c1c2ccccc2nnn1CSc1nc2ccccc2[nH]1	STAT1 activator 135.0
CCCCOC(=O)c1ccc(NC(=S)NC(=O)c2c(Br)c(C)nn2C)cc1	none
COc1ccc(Oc2nccc(-c3ccc(F)cc3)c2C#N)cc1	none
COc1ccc(C(=O)Nc2ccc(Cl)c(Cl)c2)c(OC)n1	NF-kB expr up 4.63, STAT3 activator 136.4, STAT1 activator 130.9
CCOc1ccc(/C=N/OCC(=O)NCc2ccco2)cc1	none
COc1ccccc1/C=C(/CC(=O)NCc1ccccc1)c1nc2ccccc2s1	none
Cc1ccc(Nc2cc(-n3cccn3)ncn2)c(C)c1	NF-kB expr up 3.5, STAT1 activator 141
Cc1cc(C)cc(NC(=O)CSc2nncn2-c2ccccn2)c1	none
CC(C)N=C1NN=C(c2ccc(F)cc2)CS1	APP 5'UTR act 136.0, NF-kB expr up 3.46
[O-]/[N+](=C/c1ccc(F)cc1)c1ccc(Cl)cc1	NF-kB expr up 4
COc1ccc2c3c(cccc13)C(=O)N(O)C2=O	NF-kB expr up 7.09
COC(=O)c1ccc(N=NNc2ccccc2)cc1	STAT1 activator 146.0
COc1ccc(-c2c(C)nn3c(N)c(C#N)cnc23)cc1OC	STAT1 activator 136.7
O=C(O)c1cccc(NC(=S)N/N=C/c2ccccn2)c1	STAT1 inh 79.4, STAT3 inh 91.4
c1ccc(-c2cnc(-c3cccnc3)o2)cc1	STAT1 activator 135.1
Cc1cc(NC(=O)c2cccs2)ccc1NC(=O)Cc1ccccc1	none
CC(=O)N[C@@H](C)C(=O)N1CCN(S(=O)(=O)c2ccc(Cl)cc2)CC1	none
c1ccc(-c2nc3ccccc3o2)nc1	none
CN=c1scc(C)n1/N=C/c1ccc(O)cc1O	APP 5'UTR act 155.7, STAT1 inh 55.8, NF-kB expr up 3.8, STAT3 inh 61.0
